High-throughput results (PubChem)
Hits are enriched below; roughly 11% of the tested compounds scored in any of these assays.
SF-1 act: SF-1 (human) activation; AID 522; CHO-K1 Gal4-SF-1 LBD luciferase reporter; % increase over DMSO SF-1-specific signal; hit rate 1.9% among 65,000; activation, % at 10 µM; Q13285;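 active = activation above the mean activation of all tested compounds plus 3 SD, cut at about 50% in these data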
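Assay system: CHO-K1 cells co-transfected with Gal4 DBD–human SF-1 LBD, 5xGal4 luciferase reporter / Input: 4,000 cells per well / Incubation: 20 h compound exposure at 37 °C after 1 h cell settling / Detection: SteadyLite luciferase luminescence / Control set: DMSO negative control and −SF1 background wells / Replication: one test per compound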
RORA act: activates the human nuclear receptor RORA; activation, % at 10 µM; CHO-K1 Gal4-RORA LBD luciferase reporter, luminescence; percent increase over mock-subtracted basal signal; P35398; hit rate 1.5% among 65,000;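 active = activation above the mean of all tested compounds plus 3 SD, cut at about 49% in these data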
Htt clearance: mutant huntingtin protein clearance | inhibition, % at 1.5 µM | AID 853 | HeLa Exon1htt(103Q)mCFP, aggregate imaging; zero = plate's median compound well | hit rate 0.42% among 47,000;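 active = inhibition of aggregate fluorescence above about 70%, also judged a hit by eye on the cell image, limit read from the data, passing the limit was not always enough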;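 also: cells exposed to compound for three days before fixation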
M1 antag: blocks the rat M1 muscarinic receptor response to acetylcholine; P08482; CHO-M1 cells, Fluo-4 calcium, ACh EC80 antagonist mode; stronger effect = lower value; B-score at 10 µM; hit rate 3.4% among 64,000;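 active = calcium fluorescence response, raw or row-and-column corrected B-score, differing from the plate sample mean either way at a set confidence level, mostly lower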
Target sequence (P08482 whole entry, looked up): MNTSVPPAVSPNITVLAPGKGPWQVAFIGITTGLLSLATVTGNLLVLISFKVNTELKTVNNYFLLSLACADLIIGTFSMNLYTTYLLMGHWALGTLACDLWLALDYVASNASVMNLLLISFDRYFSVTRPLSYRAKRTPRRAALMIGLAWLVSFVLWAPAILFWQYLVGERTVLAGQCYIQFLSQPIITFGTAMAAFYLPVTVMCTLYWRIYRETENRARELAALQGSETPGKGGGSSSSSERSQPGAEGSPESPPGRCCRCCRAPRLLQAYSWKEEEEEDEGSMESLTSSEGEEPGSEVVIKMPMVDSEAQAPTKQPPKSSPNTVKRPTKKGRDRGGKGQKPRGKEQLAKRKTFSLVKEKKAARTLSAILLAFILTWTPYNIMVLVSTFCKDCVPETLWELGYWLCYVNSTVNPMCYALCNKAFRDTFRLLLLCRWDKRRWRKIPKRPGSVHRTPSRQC
M1 agonist: M1 muscarinic receptor agonism | B-score at 10 µM | hit rate 3% among 64,000 | AID 626 | CHO-M1 cells, Fluo-4 calcium fluorescence, agonist mode; stronger effect = higher value;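 active = fluorescence rise, raw or as B-score row- and column-corrected plate score, outside the 99.7% band of its plate's samples, either direction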
D1 allo mod: allosteric modulators of human D1 dopamine receptor; P21728; hit rate 5.9% among 58,000; B-score at 10 µM; HEK293 D1, CRE-luciferase, dopamine EC30 potentiation; actives deviate in either direction;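 active = luminescence count or its row- and column-corrected plate score outside the 99.7% band of the plate's sample wells, on either side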
Hits are given with their value; n = inactive; u = inconclusive; x = not tested or not shown.

SMILES	SF-1 act	RORA act	Htt clearance	M1 antag	M1 agonist	D1 allo mod
CCCCOC(=O)Nc1ccc(N2CCCCC2)cc1	64.5	94.6	x	n	n	n
Cc1cc(N2CCN(C)CC2)nc2ccc(NC(=O)c3ccc(Br)o3)cc12	n	n	x	n	n	-4.17
O=C(CSc1n[nH]c(-c2ccccc2)n1)c1ccccc1	n	n	u	n	n	n
COc1ccc(-c2nn3c(-c4cccc(C)c4)nnc3s2)cc1OC	n	n	x	n	n	16.7
Cc1nc2cc(F)ccc2n1C1CCN(S(=O)(=O)c2ccccc2)CC1	n	n	n	n	n	n
CCOc1ccc(OCC)c(NC(=O)c2ccc(CNc3c(N4CCOCC4)c(=O)c3=O)cc2)c1	n	n	n	n	n	x
CN(c1ccccc1C(N)=O)S(=O)(=O)c1ccccc1	n	n	x	n	n	n
CCCC1=C(C(=O)OCC)C(c2ccc(O)cc2)n2ncnc2N1 (configuration not stated)	n	n	n	n	n	n
CC1CCCN(c2ccc(C(=O)NCc3cccs3)cn2)C1 (configuration not stated)	70	56	x	n	n	n
Cc1cc2ccccc2c(=O)n1CC(=O)NCC(=O)N1CCN(c2cccc(Cl)c2)CC1	n	n	n	n	n	n
CC(C)c1cc(NCCCN2CCOCC2)n2c(nc3ccccc32)c1C#N	n	n	x	n	n	n
Cc1ccc(S(=O)(=O)N(C)CC(=O)N2CCCC2)cc1	x	x	n	x	x	x
CCc1nnc(NC(=O)c2c(O)c3cccc4c3n(c2=O)CC4)s1	n	n	x	n	n	n
C=CCOC(=O)c1sc(NC(=O)c2ccco2)nc1C	92.6	52.9	n	n	n	n
O=C(Nc1nccs1)c1ccc(Cl)s1	58.0	n	n	n	n	n
O=C(CSc1ccc2nnc(-c3ccc(Cl)cc3)n2n1)N1CCCC1	n	n	x	n	n	5.64
O=C(CSc1nccn1Cc1ccccc1)Nc1nccs1	n	57	n	n	n	n
[N-]=[N+]=CC(=O)c1ccnc(C(=O)C=[N+]=[N-])c1	n	n	n	1.63	n	n
c1ccc(NC2=Nc3ccccc3CS2)cc1	n	89.4	x	n	n	n
O=C(C1CCCN(c2ncccn2)C1)N1CCc2ccccc21 (configuration not stated)	n	n	x	n	n	n
Oc1[nH]c2ccccc2c1C=Nc1ccc2c(c1)OCCO2	n	n	n	n	n	-2.93
CCn1[nH]c(=O)c(=Nc2c(C)n(C)n(-c3ccccc3)c2=O)cc1-c1ccc(Cl)cc1	n	n	n	n	n	n
CCNc1nc(NCC)nc(N2CC(=O)N(CC(=O)OCC)C2=N)n1	x	x	n	x	x	x
C=CCNS(=O)(=O)c1ccc(OCC(=O)OC)cc1	n	n	n	n	n	n
O=C(CCc1nc2ccccc2[nH]1)N1CCN(C(=O)c2ccco2)CC1	n	n	x	n	n	n
SMILES	SF-1 act	RORA act	Htt clearance	M1 antag	M1 agonist	D1 allo mod
Cc1cc(-c2nc3cccnc3s2)ccc1NS(=O)(=O)c1ccc2c(c1)OCCO2	x	x	n	x	x	x
Cn1c(SCC(=O)NCc2ccco2)nnc1-c1cccs1	n	n	n	2.25	n	n
Cc1nc(-c2ccccc2)sc1-c1nc(-c2cccs2)ncc1S(=O)(=O)c1ccccc1	x	x	n	x	x	x
Cc1ccc(-c2csc3nnc(SCC(=O)NCc4ccc5c(c4)OCO5)n23)cc1	n	n	n	n	8.71	19.3
CCCCNC(=O)Nc1ccnn1C1CCCCC1	n	n	x	2.41	n	n
Cc1cccc(NC(=O)c2cc3ccccc3o2)c1	89.5	n	x	n	n	n
O=C(COC(=O)c1ccc(Br)o1)Nc1nc2ccccc2s1	n	n	x	x	x	n
O=C(Nc1ccc(NC(=O)c2ccco2)nc1)c1ccccn1	51.5	n	x	n	n	-4.1
Cc1cc(C(=O)COC(=O)CCC(=O)c2ccc3c(c2)OCCO3)c(C)n1Cc1ccco1	n	n	n	n	n	n
Cc1nn2cc(-c3ccc(N)cc3)nc2s1	88.5	n	n	n	n	n
O=C(Nc1cccc(Cl)c1)c1cnn2cccnc12	104.8	n	n	n	n	n
Cc1cc2cc(CCNC(=O)c3c(-c4ccccc4Cl)noc3C)c(=O)[nH]c2cc1C	n	n	x	n	n	-3.74
CC(=O)c1ccc(OCC(C)C)c(CN2CCCCC2)c1	n	n	n	n	n	n
CCn1c(SCC(=O)c2cc(OC)ccc2OC)nnc1C1CC1	n	n	x	n	n	x
Cc1ccc2nc(SCC(=O)c3ccc4c(c3)OCO4)[nH]c2c1	x	x	n	x	x	x
O=C(NCC1(c2ccccc2)CCCC1)C(=O)N1CCOCC1	x	x	n	x	x	x
CCOC(=O)c1ccc(NC(=O)c2nn(CC)cc2Br)cc1	n	n	x	n	n	n
O=C(CSc1nnc(-c2cccs2)n1-c1ccccc1)NCc1ccc2c(c1)OCO2	n	n	72.6	n	n	n
C=C(C)CSc1nc2c(c(=O)[nH]c(=O)n2C)n1Cc1ccccc1	n	n	x	n	n	11
CCS(=O)(=O)Nc1cc(-c2nc3cccnc3s2)ccc1C	71.0	n	x	n	n	n
CCCNC(=O)c1cc(-c2ccco2)on1	n	n	x	n	n	n
c1ccc2c(c1)nnn2Cc1nnc2sc(-c3ccncc3)nn12	n	n	x	n	n	n
CC(C)NC(=O)CSc1nc2ccccc2n1-c1ccccc1	n	n	n	0.945	n	n
CN1CCN(S(=O)(=O)c2ccc(NC(=O)c3ccc(Br)s3)cc2)CC1	n	n	x	n	n	-3.95
Nc1ccccc1SCc1cn2ccccc2n1	n	49.3	x	n	n	n
SMILES	SF-1 act	RORA act	Htt clearance	M1 antag	M1 agonist	D1 allo mod
O=C(Cn1nc(C(F)(F)F)c2c1CCCC2)Nc1ccc2c(c1)OCO2	n	n	n	n	n	n
O=C(CN1CCN(C(c2ccccc2)c2ccccc2)CC1)NC(=O)NCc1ccco1	n	n	x	n	-3.17	n
NC(=O)C1CCN(C(=O)c2ccc(CS(=O)(=O)c3c(Cl)cccc3Cl)o2)CC1	n	n	n	n	n	n
CCC(C)(C)n1nnnc1CN(Cc1cccs1)Cc1cc2cc(OC)ccc2[nH]c1=O	n	n	x	n	3.68	n
CCN(CC)CCCN1C(=O)C(=O)/C(=C(/O)c2ccc3c(c2)OCCO3)C1c1ccc(C)o1 (configuration not stated)	n	n	x	n	n	2.31
COc1ccc(OC)c(CC(NC(C)=O)C(=O)NC2CCN(c3nc(C)cc(C)c3C#N)CC2)c1 (configuration not stated)	n	n	x	n	n	x
Cn1c(/N=C/c2cc(Cl)ccc2O)nc2ccccc21	n	n	x	n	2.47	n
O=C(NC1=NC2CCCCC2N1)c1ccccc1 (configuration not stated)	n	n	n	n	n	-5.44
